Reference: ChEMBL document CHEMBL1240400, “Comparative in vitro activities of nemonoxacin (TG-873870), a novel nonfluorinated quinolone, and other quinolones against clinical isolates” (2010)

Columns and labels:
Type in all cases: functional
[1] = system: Enterobacter cloacae; test: Antibacterial activity against Enterobacter cloacae by broth dilution method
[2] = system: Escherichia coli; test: Antibacterial activity against ciprofloxacin susceptible Escherichia coli by broth dilution method
Outline: (§1)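 Broth microdilution per CLSI in panels spanning a dilution range of each agent. Cation-adjusted Mueller-Hinton broth, final inoculum 5 × 10^5 CFU/ml from a 0.5 McFarland suspension. Incubated overnight at 35°C in ambient air, with quality control strains in each run. MIC reported; values at or below the lowest concentration tested are given as that concentration.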

[3] = system: Pseudomonas aeruginosa; test: Antibacterial activity against Pseudomonas aeruginosa by broth dilution method
[4] = system: Acinetobacter baumannii; test: Antibacterial activity against Acinetobacter baumannii by broth dilution method; outline: as §1
[5] = system: Citrobacter freundii; test: Antibacterial activity against Citrobacter freundii by broth dilution method; outline: as §1
[6] = system: Escherichia coli; test: Antibacterial activity against ciprofloxacin resistant Escherichia coli by broth dilution method
Outline: (§2)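 Clinical isolates tested by CLSI broth microdilution in panels holding serial twofold drug dilutions in cation-adjusted Mueller-Hinton broth. Final inoculum 5 × 10^5 CFU/ml was made from a 0.5 McFarland suspension. Plates were incubated overnight at 35°C in ambient air, and the MIC was read as the lowest concentration inhibiting growth. Quality control strains were included in each run.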

[7] = system: Proteus mirabilis; test: Antibacterial activity against Proteus mirabilis by broth dilution method
[8] = system: Klebsiella pneumoniae; test: Antibacterial activity against Klebsiella pneumoniae by broth dilution method; outline: as §1
[9] = system: Enterococcus faecalis; test: Antibacterial activity against vancomycin resistant Enterococcus faecalis by broth dilution method
[10] = system: Enterococcus faecalis; test: Antibacterial activity against Enterococcus faecalis by broth dilution method
[11] = system: Staphylococcus aureus; test: Antibacterial activity against ciprofloxacin and methicillin resistant Staphylococcus aureus by broth dilution method; outline: as §2
[12] = system: Staphylococcus; test: Antibacterial activity against methicillin resistant coagulase negative Staphylococcus by broth dilution method
[13] = system: Streptococcus pneumoniae; test: Antibacterial activity against Levofloxacin susceptible Streptococcus pneumoniae by broth dilution method
Outline: (§3)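 Streptococcus pneumoniae clinical isolates tested by CLSI broth microdilution. A 0.5 McFarland suspension was diluted into Mueller-Hinton broth with 3% lysed horse blood, then tested against serial drug dilutions. Plates were incubated overnight at 35°C in ambient air, and the MIC was read as the lowest inhibitory concentration. Quality control strains were included in each run.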

[14] = system: Staphylococcus aureus; test: Antibacterial activity against ciprofloxacin susceptible and methicillin resistant Staphylococcus aureus by broth dilution method; outline: as §2
[15] = system: Streptococcus viridans; test: Antibacterial activity against Streptococcus viridans by broth dilution method
Outline: (§4)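 Streptococci were tested by CLSI broth microdilution in Mueller-Hinton broth with 3% lysed horse blood, seeded from a 0.5 McFarland suspension. Incubated overnight at 35°C in ambient air, with quality control strains in each run. MIC taken over a per-agent dilution range.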

[16] = system: Streptococcus agalactiae; test: Antibacterial activity against Streptococcus agalactiae by broth dilution method; outline: as §4
[17] = system: Enterococcus faecium; test: Antibacterial activity against vancomycin resistant Enterococcus faecium by broth dilution method; outline: as §2
[18] = system: Staphylococcus epidermidis; test: Antibacterial activity against methicillin resistant coagulase negative Staphylococcus epidermidis by broth dilution method
[19] = system: Streptococcus pyogenes; test: Antibacterial activity against Streptococcus pyogenes by broth dilution method; outline: as §4
[20] = system: Enterococcus faecium; test: Antibacterial activity against Enterococcus faecium by broth dilution method; outline: as §2
[21] = system: Streptococcus pneumoniae; test: Antibacterial activity against Levofloxacin resistant Streptococcus pneumoniae by broth dilution method; outline: as §3
[22] = system: Staphylococcus aureus; test: Antibacterial activity against methicillin susceptible Staphylococcus aureus by broth dilution method
[23] = system: Haemophilus influenzae; test: Antibacterial activity against Haemophilus influenzae by broth dilution method
Outline: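 Broth microdilution per CLSI using Haemophilus Test Medium broth, seeded from a 0.5 McFarland suspension. Incubated overnight at 35°C in ambient air, with quality control strains in each run. MIC read against a tested dilution range; values at the low limit are given as the lowest concentration.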

CCN1CCN(C(=O)N[C@@H](C(=O)N[C@@H]2C(=O)N3[C@@H]2SC(C)(C)[C@@H]3C(=O)O)c2ccccc2)C(=O)C1=O [PIPERACILLIN]
32 µg/mL: MIC50 [7]
128 µg/mL: MIC50 [3]
0.5 µg/mL: MIC90 [6]
16 µg/mL: MIC50 [5]
> 128 µg/mL: MIC50 [1] | MIC90 [1] | MIC50 [2] | MIC90 [2] | MIC90 [3] | MIC50 [4] | MIC90 [4] | MIC90 [5] | MIC90 [7] | MIC50 [8] | MIC90 [8]
2 µg/mL: MIC [6]

CC(=O)NC[C@H]1CN(c2ccc(N3CCOCC3)c(F)c2)C(=O)O1 [LINEZOLID]
2 µg/mL: MIC90 [9] | MIC90 [10] | MIC50 [11] | MIC90 [11] | MIC90 [12] | MIC50 [14] | MIC90 [14] | MIC90 [15] | MIC50 [17] | MIC90 [17] | MIC90 [18] | MIC50 [20] | MIC90 [20] | MIC50 [22] | MIC90 [22]
1 µg/mL: MIC50 [9] | MIC50 [10] | MIC50 [12] | MIC50 [13] | MIC90 [13] | MIC50 [15] | MIC [16] | MIC50 [16] | MIC90 [16] | MIC50 [18] | MIC50 [19] | MIC90 [19] | MIC50 [21] | MIC90 [21]

CC(C)(O/N=C(\C(=O)N[C@@H]1C(=O)N2C(C(=O)[O-])=C(C[n+]3ccccc3)CS[C@H]12)c1csc(N)n1)C(=O)O [CEFTAZIDIME]
16 µg/mL: MIC90 [2] | MIC50 [8]
≤ 1 µg/mL: MIC [23] | MIC50 [23] | MIC90 [23] | MIC50 [5] | MIC50 [7] | MIC90 [7]
1 µg/mL: MIC [2] | MIC50 [2]
128 µg/mL: MIC50 [1]
32 µg/mL: MIC50 [3]
> 128 µg/mL: MIC90 [1] | MIC90 [3] | MIC90 [4] | MIC90 [8]
64 µg/mL: MIC50 [4] | MIC90 [5]

C[C@@H](O)[C@H]1C(=O)N2C(C(=O)O)=C(SCCNC=N)C[C@H]12 [IMIPENEM ANHYDROUS]
> 32 µg/mL: MIC90 [4]
0.5 µg/mL: MIC50 [8]
8 µg/mL: MIC90 [7]
1 µg/mL: MIC50 [1] | MIC50 [23] | MIC50 [5]
2 µg/mL: MIC50 [4] | MIC90 [5] | MIC50 [7]
4 µg/mL: MIC90 [1] | MIC90 [23] | MIC90 [8]

CO/N=C(\C(=O)N[C@@H]1C(=O)N2C(C(=O)O)=C(CSc3nc(=O)c(O)nn3C)CS[C@H]12)c1csc(N)n1 [CEFTRIAXONE]
0.06 µg/mL: MIC50 [2]
1 µg/mL: MIC50 [13] | MIC50 [21]
0.25 µg/mL: MIC50 [15] | MIC50 [5]
> 8 µg/mL: MIC50 [1] | MIC90 [1] | MIC50 [11] | MIC90 [11] | MIC50 [12] | MIC90 [12] | MIC50 [14] | MIC90 [14] | MIC90 [2] | MIC [3] | MIC50 [3] | MIC90 [3] | MIC50 [4] | MIC90 [4] | MIC90 [5] | MIC50 [18] | MIC90 [18] | MIC50 [6] | MIC90 [7] | MIC50 [8] | MIC90 [8]
64 µg/mL: MIC90 [6]
0.5 µg/mL: MIC90 [15]
4 µg/mL: MIC50 [22] | MIC90 [22]
2 µg/mL: MIC90 [13] | MIC90 [21]
≤ 0.03 µg/mL: MIC50 [23] | MIC90 [23] | MIC50 [7]
≤ 0.06 µg/mL: MIC50 [16] | MIC [19] | MIC50 [19] | MIC90 [19]
0.12 µg/mL: MIC90 [16]

Cc1onc(-c2ccccc2)c1C(=O)N[C@@H]1C(=O)N2[C@@H]1SC(C)(C)[C@@H]2C(=O)O [OXACILLIN]
0.5 µg/mL: MIC50 [22]
1 µg/mL: MIC90 [22]
> 8 µg/mL: MIC [11] | MIC50 [11] | MIC90 [11] | MIC50 [12] | MIC90 [12] | MIC50 [14] | MIC90 [14] | MIC50 [18] | MIC90 [18]

CO/N=C(\C(=O)N[C@@H]1C(=O)N2C(C(=O)[O-])=C(C[N+]3(C)CCCC3)CS[C@H]12)c1csc(N)n1
> 8 µg/mL: MIC50 [3] | MIC90 [3] | MIC50 [4] | MIC90 [4] | MIC90 [5]
≤ 0.06 µg/mL: MIC50 [5] | MIC50 [7]
0.5 µg/mL: MIC90 [23]
8 µg/mL: MIC90 [7]
0.25 µg/mL: MIC50 [23]

CN[C@H](CC(C)C)C(=O)N[C@H]1C(=O)N[C@@H](CC(N)=O)C(=O)N[C@H]2C(=O)N[C@H]3C(=O)N[C@H](C(=O)N[C@H](C(=O)O)c4cc(O)cc(O)c4-c4cc3ccc4O)[C@H](O)c3ccc(c(Cl)c3)Oc3cc2cc(c3O[C@@H]2O[C@H](CO)[C@@H](O)[C@H](O)[C@H]2O[C@H]2C[C@](C)(N)[C@H](O)[C@H](C)O2)Oc2ccc(cc2Cl)[C@H]1O [VANCOMYCIN]
2 µg/mL: MIC50 [9] | MIC50 [10] | MIC50 [11] | MIC90 [11] | MIC50 [12] | MIC90 [12] | MIC50 [18] | MIC90 [18]
0.5 µg/mL: MIC50 [13] | MIC90 [13] | MIC [15] | MIC50 [15] | MIC [16] | MIC50 [16] | MIC50 [19] | MIC90 [19] | MIC50 [21] | MIC90 [21]
8 µg/mL: MIC50 [17] | MIC50 [20]
1 µg/mL: MIC50 [14] | MIC90 [14] | MIC90 [15] | MIC90 [16] | MIC50 [22] | MIC90 [22]
> 16 µg/mL: MIC90 [9] | MIC90 [10] | MIC90 [17] | MIC90 [20]
